Data reported in article PMC8349541 (OncoTargets and therapy, 2021).

Assays:
GBM8401 glioma cells [1] = assay: BrdU proliferation assay, GBM8401; type: cell-based, human; conditions: GBM8401, 48 h; for effect on cell proliferation: single dose
[2] = tested on: NHA (normal human astrocyte); assay: MTS cell viability assay, NHA; type: cell-based
LN229 glioma cells [3] = assay: Wound healing migration assay, LN229; type: cell-based, human; conditions: LN229, 16 h wound healing, dosage under IC50
Summary of the method: (§1)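 Cells plated at 1×10^5 per well in 12-well plates at 37°C, 5% CO2. At 90% confluence the medium was removed and the monolayer scratched with a 200 μL pipette tip, then washed three times. Wound imaged at 0 and 16 h, and migration calculated from the change in wound area, with 0 h DMSO-control area set to 100%.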

LN229 glioma cells [4] = assay: BrdU proliferation assay, LN229; type: cell-based, human; conditions: for effect on cell proliferation: LN229, 48 h, single dose
GBM8401 glioma cells [5] = assay: MTS cell viability assay, GBM8401; type: cell-based, human
Summary of the method: (§2)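 Cells in DMEM with 10% FBS and penicillin/streptomycin at 37°C under 5% CO2, seeded in 96-well plates (LN229 3000, GBM8401 2000 cells per well). Exposed to test compound for 24 h, then incubated 2 h with MTS reagent added to the medium. Absorbance read at 490 nm, and IC50 determined from the viability data.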

GBM8401 glioma cells [6] = assay: Colony formation assay, GBM8401; type: cell-based, human; conditions: GBM8401, cultured 2 weeks
Summary of the method: (§3)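 Cells seeded at 3000 per well in 6-well plates and grown 2 weeks, with test compound added on day 3. Colonies fixed in methanol and stained with 0.5% crystal violet. Image analysis counted colonies larger than 0.1 mm in diameter. Mean ± s.d., n = 3.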

LN229 glioma cells [7] = assay: Cell cycle analysis; type: cell-based, human; conditions: LN229, 48 h, low-dose
Summary of the method: (§4)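 Treated 48 h, then fixed in 70% ethanol at 4°C and held overnight at −20°C. Washed twice in cold PBS containing 1% FBS, then stained with PI solution containing Tween 20 and RNase A for 30 min at 37°C in the dark. DNA content read by flow cytometry. Mean ± s.d., n = 3, against control by t test or one-way ANOVA.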

LN229 glioma cells [8] = assay: Colony formation assay, LN229; type: cell-based, human; conditions: LN229, cultured 2 weeks
Summary of the method: as §3

GBM8401 glioma cells [9] = assay: Cell cycle analysis; type: cell-based, human; conditions: GBM8401, 48 h, low-dose
Summary of the method: as §4

[10] = tested on: SVG p12 normal brain cell line; assay: MTS cell viability assay, SVG p12; type: cell-based, human
LN229 glioma cells [11] = assay: MTS cell viability assay, LN229; type: cell-based, human
Summary of the method: as §2

GBM8401 glioma cells [12] = assay: Wound healing migration assay, GBM8401; type: cell-based, human; conditions: GBM8401, 16 h wound healing, dosage under IC50
Summary of the method: as §1

[13] = Homo sapiens, Glioma cell, 24 h
[14] = SVG p12, MTS assay, 24 h treatment

Molecule	effect on cell proliferation (GBM8401 glioma cells [1])	IC50 ([2]; NHA, MTS assay, 24 h treatment)	effect on migration (LN229 glioma cells [3])	effect on cell proliferation (LN229 glioma cells [4])	IC50 (GBM8401 glioma cells [5]; [13])	effect on colony formation (GBM8401 glioma cells [6])	effect on colony formation (LN229 glioma cells [8])	IC50 [10, 14]	IC50 (LN229 glioma cells [11]; Homo sapiens, LN-229, 24 h)	effect on migration (GBM8401 glioma cells [12])	also measured
O=C(/C=C/c1ccc(O)cc1)CC(=O)/C=C/c1ccc(O)cc1 [Bisdemethoxycurcumin]	significantly increased the cell proliferation	31.9 µM	had no effect on the migration	significantly increased the cell proliferation	32.4 µM	dose dependently increased colony formation	dose dependently increased colony formation	29.2 µM	26.8 µM	had no effect on the migration	dose effect on cell proliferation (BrdU M1) (GBM8401 glioma cells [1]): dose-dependently increased M1; dose effect on cell proliferation (BrdU M1) (LN229 glioma cells [4]; LN229 (printed LN299), 48 h): dose-dependently increased M1; effect on cell viability (GBM8401 glioma cells [5]; GBM8401, low-dose): slightly increased cell viability; effect on S phase (LN229 glioma cells [7]): increased S phase not significantly; effect on S phase (GBM8401 glioma cells [9]): increased S phase not significantly; IC50 ([10]; Homo sapiens, SVGp12, 24 h, SVG p12, MTS assay, 24 h treatment): 30 µM; effect on cell viability (LN229 glioma cells [11]; LN229, low-dose): slightly increased cell viability
COc1cc(/C=C/C(=O)CC(=O)/C=C/c2ccc(O)c(OC)c2)ccc1O [Curcumin]	suppressed cell proliferation	–	dose-dependently inhibited the migration	suppressed cell proliferation	6.31 µM	inhibited colony formation	inhibited colony formation	–	5.85 µM	dose-dependently inhibited the migration	IC50 ([2]; Homo sapiens, Astrocyte, 24 h): 22.2 µM; IC50 ([10]; Homo sapiens, SVGp12, 24 h): 4.19 µM
Demethoxycurcumin	reduce	11.3 µM	had no effect on the migration	promoted cell proliferation	–	not in GBM8401 cells	suppressed colony formation in LN229 cells only in high-dose manner	30 µM	–	had no effect on the migration	IC50 (GBM8401 glioma cells [5]; GBM8401, MTS assay, 24 h treatment): 17.7 µM; IC50 (LN229 glioma cells [11]; LN229, MTS assay, 24 h treatment): 24.5 µM
